Assay results from paper PMC7508919 (Molecular Therapy Oncolytics, 2020).
“Also recorded” adds a separate entry of the source.

How the values were obtained:
[1] = tested on: MDA-MB-231 cells; experiment: Apoptosis by Annexin V/PI flow cytometry; format: cell-based; details: 24, 48 or 72 h, Annexin V-FITC/PI, Figure 3D
How it was run: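 MDA-MB-231 cells were grown in DMEM with 10% FBS at 37°C and 5% CO2. They were treated with serial dilutions of test peptide or scrambled peptide, then stained with FITC-Annexin V and PI for flow cytometry. Annexin V+/PI− (early) plus Annexin V+/PI+ (late) cells were scored as apoptotic. Three independent experiments, mean ± SD, one-way ANOVA.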

[2] = tested on: MDA-MB-231 cells; experiment: MTT cell viability / proliferation, MDA-MB-231; format: cell-based; details: 1 nM–100 μM, 24, 48 or 72 h, 0.04% FBS, Figure 3A
How it was run: (§1)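 Log-phase cells (DMEM, 10% FBS) are seeded at 5 × 10^3 cells/well for 24 h, then starved 12 h in 0.04% FBS medium. Serially diluted test peptide or scrambled peptide is added in the same medium. Viability is read by MTT at 24, 48 and 72 h. Mean ± SD of three independent experiments; one-way ANOVA versus 0 μM at each time.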

[3] = biological target: T1, GPR1 (Homo sapiens, UniProt P46091); experiment: Immunofluorescence colocalization of FITC-LRH7-G5 with GPR1; format: cell-based; details: breast cancer cells; 1 μM FITC-labeled peptide, 2 h at RT, confocal microscopy
T1 sequence (P46091 1-355): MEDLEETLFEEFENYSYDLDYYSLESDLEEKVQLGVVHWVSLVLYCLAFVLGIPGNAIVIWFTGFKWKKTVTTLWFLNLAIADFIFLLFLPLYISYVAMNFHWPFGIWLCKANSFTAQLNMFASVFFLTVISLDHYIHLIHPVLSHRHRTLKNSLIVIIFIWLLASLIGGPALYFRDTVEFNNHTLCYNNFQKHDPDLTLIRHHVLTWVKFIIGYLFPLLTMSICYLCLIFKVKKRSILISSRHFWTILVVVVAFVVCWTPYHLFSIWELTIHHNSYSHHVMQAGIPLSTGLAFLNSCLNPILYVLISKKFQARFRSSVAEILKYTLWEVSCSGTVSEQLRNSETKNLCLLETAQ

[4] = tested on: MDA-MB-231 cells; experiment: Transwell migration assay, MDA-MB-231; format: cell-based; details: 0.1 μM to 10 μM, 12 h, Figure 4
How it was run: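 Uncoated Transwell chambers were used. MDA-MB-231 cells were placed in the upper chamber in FBS-free medium with test peptide or scrambled peptide. The lower chamber held 10% FBS medium. Incubation ran 12 h at 37°C, 5% CO2. Unmigrated cells were wiped off. Migrated cells were methanol-fixed for 10 min, hematoxylin-stained for 30 min at RT, and counted by inverted microscopy. Three independent experiments, mean ± SD.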

[5] = tested on: tumor tissue; experiment: TUNEL assay of tumor tissue; format: in vivo, nude BALB/c mice; details: Figure 6C
How it was run: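 Xenograft tumor tissue was fixed in 4% PFA overnight and paraffin-embedded. Apoptotic cells in sections were detected with a FragEL DNA fragmentation kit (TUNEL) and imaged at ×200. Tumors came from test peptide- or scrambled peptide-treated mice.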

[6] = tested on: PI3K/AKT pathway; experiment: Western blot of PI3K/AKT pathway; format: cell-based
[7] = tested on: MDA-MB-231 cells; experiment: Transwell invasion assay, MDA-MB-231; format: cell-based; details: Matrigel-coated Transwell, 48 h, Figure 4
How it was run: (§2)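 Cells (2 × 104) were seeded in serum-free medium with serially diluted test peptide or scrambled peptide into Matrigel-coated upper Transwell chambers. The lower chamber held 10% FBS medium as chemoattractant. Incubation ran 48 h at 37°C, 5% CO2. Non-invaded cells were removed. Invaded cells were methanol-fixed for 10 min, stained with hematoxylin for 30 min, and counted. Three independent experiments, mean ± SD.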

[8] = Body weight of nude mice, MDA-MB-231 model; format: in vivo, nude BALB/c mice; details: MDA-MB-231 nude mice; i.p. daily, 25 days; Figure 5F
How it was run: (§3)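 Female nude BALB/c mice, 4–6 weeks old, were randomised into five groups. Each received MDA-MB-231-tomato or HCC1937-tomato cells (7 × 106 in 100 μL PBS) s.c. into the left axilla. Serially diluted test peptide or scrambled peptide was given i.p. daily for 25 days. Body weight and tumor size were recorded every 3 days, with volume = length × width² × 0.5. IVIS imaging was done twice weekly. Tumors were weighed at sacrifice.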

[9] = tested on: MDA-MB-231 cells; experiment: Colony formation assay, MDA-MB-231; format: cell-based; details: 1 month of treatment, Figure 3B
How it was run: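 MDA-MB-231-tomato cells were seeded at 1 × 10^3 cells/well in 6-well plates. They were exposed to indicated concentrations of test peptide or scrambled peptide. Fluorescent colonies were counted under a fluorescence microscope.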

[10] = Body weight of nude mice, HCC1937 model; format: in vivo, nude BALB/c mice; details: i.p. daily, 25 days, Figure S5E
How it was run: as §3

[11] = tested on: GPR1; experiment: Phage clones binding to GPR1 by ELISA; set-up: species or system human; details: versus HEK293 pcDNA cells, Figure 2A
How it was run: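 A Ph.D.-7 library (diversity 2.8 × 109) was precleared, then panned for five rounds over stable GPR1-overexpressing HEK293 cells (2 × 10^5/well, seeded 24 h). Eluted clones were serially diluted and incubated with GPR1-overexpressing or empty-vector HEK293 cells. Phage ssDNA was then sequenced.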

[12] = tested on: GPR1; experiment: Calcium mobilization assay, GPR1-expressing cells; format: cell-based, human; details: Fluo-4 NW, Figure 2D
How it was run: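 HEK293 cells stably transfected with human GPR1 (pcDNA3.0 vector, G418 resistance), with empty-vector HEK293 as control, grown in DMEM with 10% FBS. […] Fluo-4 NW dye is used following the kit instructions. Reported as mean ± SD of three independent experiments.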

[13] = tested on: T47D cells; experiment: MTT cell viability / proliferation, T47D; format: cell-based; details: 1 nM–100 μM, 24, 48 or 72 h, 0.04% FBS, Figure 3A
How it was run: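 T47D cells were maintained in RPMI with 10% FBS. Log-phase cells were seeded at 5 × 10^3 cells/well for 24 h, then starved in 0.04% FBS medium for 12 h. Serial dilutions of test peptide or scrambled peptide in 0.04% FBS medium were added for 24, 48 and 72 h before MTT read-out. Three independent experiments, mean ± SD. One-way ANOVA versus 0 μM at each time point.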

[14] = tested on: MDA-MB-231 xenograft; experiment: MDA-MB-231 xenograft in nude mice; format: in vivo, nude BALB/c mice; details: MDA-MB-231 nude mice; i.p. daily, 25 days; n = 5–6 per group
How it was run: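 Female nude BALB/c mice, 4–6 weeks old, receive 7 × 10^6 MDA-MB-231-tomato cells in 100 μL PBS subcutaneously into the left axilla. Serially diluted test peptide or scrambled peptide is injected i.p. daily. Body weight and tumor size are recorded every 3 days, with volume = length × width² × 0.5, and IVIS bioluminescence is imaged twice weekly. Tumors are weighed at sacrifice; mean ± SD.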

[15] = tested on: HCC1937 cells; experiment: Transwell invasion assay, HCC1937; format: cell-based; details: Matrigel-coated Transwell, 48 h, Figure S4
How it was run: as §2

[16] = tested on: HCC1937 cells; experiment: MTT cell viability / proliferation, HCC1937; format: cell-based; details: 1 nM–100 μM, 24, 48 or 72 h, 0.04% FBS, Figure 3A
How it was run: as §1

[17] = tested on: HCC1937 xenograft; experiment: HCC1937 xenograft in nude mice; format: in vivo, nude BALB/c mice; details: i.p. daily, 25 days, n=5
How it was run: as §3

[18] = tested on: TNBC cells; experiment: Western blot of cell-cycle, apoptosis and invasion proteins; format: cell-based; details: immunoblot, Figure 4D
[19] = tested on: MDA-MB-231 cells; experiment: Cell-cycle distribution by flow cytometry; format: cell-based; details: 24, 48 or 72 h, PI staining, Figure 3C
How it was run: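 MDA-MB-231 cells (DMEM, 10% FBS, 37°C, 5% CO2) are treated with serially diluted test peptide for 24, 48 or 72 h. Cells are stained with propidium iodide for 30 min at room temperature in the dark. Flow cytometry gives the percentages in G0/G1, S and G2/M. Mean ± SD of three independent experiments; one-way ANOVA versus control phases.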

[20] = tested on: tumor tissue; experiment: Histology/IHC of tumor tissue; format: in vivo, nude BALB/c mice
How it was run: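 Xenograft tumors were fixed in 4% PFA overnight, paraffin-embedded and sectioned. Sections were H&E-stained (×200, ×400) or immunostained for Ki-67, PCNA and vimentin using an IHC kit (×200). Groups were test peptide- or scrambled peptide-treated mice.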

[21] = tested on: HCC1937 cells; experiment: Transwell migration assay, HCC1937; format: cell-based; details: 12 h, Figure S4
[22] = tested on: HEK293 pcDNA cells; experiment: Calcium mobilization assay, HEK293 pcDNA cells; format: cell-based; details: Fluo-4 NW, Figure 2D
How it was run: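 Stably transfected HEK293 cells carrying empty pcDNA3.0 vector (G418 resistance) served as the control line. Intracellular calcium was read with Fluo-4 NW dye following the kit protocol. Human recombinant chemerin was the agonist and test peptide the antagonist. Three independent experiments, mean ± SD.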

[23] = biological target: T1, GPR1; details: cited from earlier work
[24] = tested on: GPR1; experiment: cAMP assay; format: cell-based, human; details: 10 nM huChemerin, 10 μM forskolin, 30 min at 37°C; mean ± SD, three independent experiments
How it was run: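 Stable GPR1-transfected and empty-vector HEK293 cells are seeded at 5 × 10^3 cells/well for 24 h. Cells are then exposed to serial dilutions of test peptide alone, forskolin plus chemerin, or forskolin, chemerin and peptide combined. cAMP is measured with a commercial kit.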

[25] = tested on: receptors CMKLR1 and GPR1; details: comparison of the two receptors; cited from earlier work
[26] = Gi class of heterotrimeric G proteins

MPRLPPA [LRH7-G5]
induction of apoptosis [1]: induced their apoptosis
effect on cell growth (MTT) [2]: significantly suppressed cell growth in a dose-dependent manner
colocalization with GPR1 [3]: marked colocalization with GPR1
effect on migration [4]: significantly suppressed; also recorded: decreased migration
cellular apoptosis in tumor (TUNEL) [5]: increase in cellular apoptosis; also recorded: induces apoptosis in tumors
effect of peptide in coculture with AKT phosphorylation activator SC-79 ([6]; cocultured with SC-79): enhanced by the AKT agonist
effect of peptide in coculture with PI3K inhibitor wortmannin ([6]; cocultured with wortmannin): weakened by the PI3K inhibitor
phosphorylation of AKT ([6]; immunoblot): significantly decreased
phosphorylation of ERK ([6]; immunoblot): significantly decreased
effect on invasion [7]: significantly suppressed
mean body weight [8]: did not change significantly
effect on colony formation [9]: validated by colony formation assays
body weight [10]: did not affect body weight
binding affinity of phage clones to GPR1 [11]: highest affinity
effect on chemerin-induced calcium mobilization [12]: significantly decreased chemerin-induced calcium mobilization
effect on cell growth (MTT) [13]: little effect
tumor burden [14]: reduced the tumor burden in a dose-dependent manner
effect on invasion [15]: significantly suppressed
effect on cell growth (MTT) [16]: significantly suppressed cell growth in a dose-dependent manner
tumor volume ([17]; compared with control group): markedly decreased
tumor weight ([17]; compared with control group): markedly decreased
tumor growth ([17]; dose-dependent, bioluminescence): substantially suppressed tumor growth
tumor burden [17]: reduced the tumor burden in a dose-dependent manner
Bcl-2 level ([18]; apoptosis regulator): decreased
Stat3 level ([18]; apoptosis regulator): decreased
cyclin D level ([18]; cell-cycle-related protein): decreased
MMP-2 level ([18]; invasion-related): decreased
MMP-9 level ([18]; invasion-related): decreased
N-cadherin level ([18]; invasion-related): decreased
Snail level ([18]; invasion-related): decreased
vimentin level ([18]; invasion-related): decreased
cell-cycle arrest [19]: arrested MDA-MB-231 cells at the G0/G1 phase boundary
tumor necrosis (H&E) ([20]; H&E staining, Figure 6A): exhibited cellular necrosis
tumor cell growth (Ki-67, PCNA, vimentin staining) ([20]; IHC staining of Ki-67, PCNA, and vimentin, Figure 6B): decreased cell growth
effect on migration [21]: significantly suppressed
effect on calcium mobilization in HEK293 pcDNA cells [22]: did not affect

chemerin: human recombinant chemerin, R&D Systems; chemokine-like adipokine, GPR1 ligand
cAMP accumulation on GPR1 activation [23, 26]: inhibition of cyclic adenosine monophosphate (cAMP) accumulation
p42-p44 MAP kinases phosphorylation on GPR1 activation [23, 26]: phosphorylation of the p42-p44 MAP kinases
intracellular calcium release on GPR1 activation [23]: intracellular calcium release
effect on forskolin-induced cAMP release [24]: suppressed forskolin-induced cAMP release
binding affinities for CMKLR1 and GPR1 [25]: similar
